This note sets out measurements from ChEMBL document CHEMBL1147931, “3-(3,4,5-Trimethoxyphenyl)-1-oxo-2-propene: a novel pharmacophore displaying potent multidrug resistance reversal and selective cytotoxicity” (Bioorg Med Chem, 2007).

Structures are written as SMILES. The source made the active and inactive calls. The calls are words filed in the database; no cut-off is given here.

In series [1] the test system is HSC-2. Description: Cytotoxicity against HSC2 cells. The class given is functional. The settings on record: Homo sapiens. The method in brief: (§1)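 Adherent cells pre-cultured 24 h in DMEM with 10% […] FBS, humidified 5% CO2, then exposed to a range of compound concentrations. Cells washed once with PBS, incubated 4 h in fresh medium with MTT, lysed in DMSO, viable cells read at 540 nm. CC50 from dose-response curves, average of two independent determinations.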

Series [2] has as its system HSC-3. The series can be described thus: Cytotoxicity against HSC3 cells. It counts as functional. The settings on record: Homo sapiens. The method in brief:
as §1

The test system of series [3] is HSC-4. The series can be described thus: Cytotoxicity against HSC4 cells. Conditions: Homo sapiens. It counts as functional. The method in brief:
as §1

Series [4] has as its system HL-60. The series can be described thus: Cytotoxicity against human HL60 cells. It counts as functional. The method in brief:
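HL-60 cells grown in RPMI1640 plus 10% FBS in humidified 5% CO2, exposed to a range of compound concentrations. Viable cells counted by trypan blue exclusion. CC50 from dose-response curves, average of two independent determinations.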

The nature of series [5]: Cytotoxicity against HGF cells. Conditions: human. The class given is cell-based. The method in brief:
as §1

Series [6] can be described thus: Cytotoxicity against HPLF cells. Conditions: human. The class given is cell-based. Summed up:
as §1

Series [7] is described as follows: Cytotoxicity against HPC cells. It counts as cell-based. The settings on record: human. Summed up:
as §1

The test system of series [8] is HL-60. Description: Effect on apoptosis in human HL60 cells assessed as increase in caspase 9 activation above 8 uM after 4 hrs. It counts as functional, cell-based.
Series [9] deals with HL-60. The series can be described thus: Effect on apoptosis in human HL60 cells assessed as increase in caspase 8 activation above 8 uM after 4 hrs. It counts as functional, cell-based.
Series [10] has as its system HL-60. Description: Effect on apoptosis in human HL60 cells assessed as increase in caspase 3 activation above 8 uM after 4 hrs. It counts as functional, cell-based.
Series [11] relates to HSC-2. Description: Effect on apoptosis in HSC2 cells assessed as increase in caspase 3 activation at 8 uM after 4 hrs. It counts as functional, cell-based. Conditions: Homo sapiens. Summed up:
(§2)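 HSC-2 cells (2×10^6) grown in DMEM with 10% FBS in humidified 5% CO2, incubated 4 h with 4, 8, 16 or 32 µM compound; actinomycin D 1 µg/mL as positive control. Lysate (200 µg protein) incubated 2 h at 37 °C with DEVD-pNA (caspase-3), IETD-pNA (caspase-8) or LEHD-pNA (caspase-9); released pNA read at 405 nm. Mean of 2–3 experiments.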

Series [12] has as its system HSC-2. The series can be described thus: Effect on apoptosis in HSC2 cells assessed as increase in caspase 9 activation at 32 uM after 4 hrs. It counts as functional, cell-based. Conditions: Homo sapiens. Summed up: as §2
Series [13] concerns HL-60. Description: Effect on apoptosis in human HL60 cells assessed as increase in caspase 3 activation at 4 uM after 4 hrs. It counts as functional, cell-based.
Series [14] has as its system HSC-2. Description: Effect on apoptosis in HSC2 cells assessed as increase in caspase 3 activation at 32 uM after 4 hrs. Conditions: Homo sapiens. The class given is functional, cell-based. Summed up: as §2
The subject of series [15] is HSC-2. Description: Effect on apoptosis in HSC2 cells assessed as increase in caspase 8 activation at 32 uM after 4 hrs. The class given is functional, cell-based. Conditions: Homo sapiens. Summed up: as §2

As to `N[C@@H](Cc1ccc(N(CCCl)CCCl)cc1)C(=O)O` [MELPHALAN], the CC50 is 35 µM in [1]; 115 µM in series [2]; 81 µM in series [3]; 6 µM in [4]; greater than 200 µM in [5]; greater than 200 µM in series [6]. This compound also gave a CC50 in series [7] greater than 200 µM.

Consider `COc1ccc(/C=C/C(=O)/C=C/c2ccc([N+](=O)[O-])cc2)cc1`, for which the CC50 in series [1] came out at 6.3 µM; in series [2], 16 µM; in [3], 12 µM; in series [4], 25 µM; in series [5] it was 81 µM; in series [6], 193 µM. Moreover, in series [7], the CC50 amounted to 141 µM.

`COc1cc(/C=C2\CCCC/C(=C\c3cc(OC)c(OC)c(OC)c3)C2=O)cc(OC)c1OC`: the CC50 in [1] came out at 113 µM; in series [2], 132 µM; in [3] it was 67 µM; in series [4], 46 µM; in series [5], 229 µM; in [6] it was 250 µM. This compound displayed a CC50 in [7] of 276 µM.

As for `COc1cc(/C=C2\CCCC/C(=C\c3ccc([N+](=O)[O-])cc3)C2=O)cc(OC)c1OC`, the CC50 in series [1] was found to be 116 µM; in series [2], 279 µM; in series [3], 100 µM; in series [4], 266 µM; in series [5] it was 256 µM; in [6], 370 µM. In series [7], the CC50 was 198 µM.

As for `COc1cc(/C=C2\CCC/C(=C\c3cc(OC)c(OC)c(OC)c3)C2=O)cc(OC)c1OC`, the CC50 in [1] came out at 34 µM; in series [2], 62 µM; in series [3], 36 µM; in [4] it was 46 µM; in series [5], 335 µM; in series [6], 388 µM. This compound came in with a CC50 in [7] of 285 µM.

With `COc1cc(/C=C/C(=O)/C=C/c2ccc([N+](=O)[O-])cc2)cc(OC)c1OC`, the CC50 in series [1] is less than 3.1 µM; in series [2] it was 5.7 µM; in series [3], 3.8 µM; in [4], 6.4 µM; in series [5], 16 µM; in series [6] it was 106 µM. This compound came in with a CC50 in [7] of 94 µM. In addition, the result in [8], in series [9], in series [10], in series [11] and in series [12] was Active.

In turn, `COc1ccc(/C=C2\CCC/C(=C\c3ccc([N+](=O)[O-])cc3)C2=O)cc1` displayed a CC50 in [3] greater than 400 µM.

Consider `COc1cc(/C=C2\CCCCCC2=O)cc(OC)c1OC`, for which the CC50 came out at 214 µM in [1]; 200 µM in [2]; 269 µM in [3]; 31 µM in series [4]; 262 µM in series [5]; 291 µM in series [6]. The compound further gave a CC50 in [7] of 277 µM.

As to `COc1cc(/C=C/C(C)=O)cc(OC)c1OC`, the CC50 in series [1] was 55 µM; in series [2] it was 72 µM; in series [3] it was 41 µM; in [4], 47 µM; in [5], 159 µM; in [6], 263 µM. The CC50 in [7] was found to be 188 µM.

For the compound `COc1cc(/C=C2\CC/C(=C\c3cc(OC)c(OC)c(OC)c3)C2=O)cc(OC)c1OC`, the CC50 in series [1] is 19 µM; in series [2], 89 µM; in series [3] it was 58 µM; in series [4], 21 µM; in [5], 240 µM; in series [6], 281 µM. Besides, the CC50 in [7] came out at 247 µM.

On to `COc1cc(/C=C2\CCC/C(=C\c3ccc([N+](=O)[O-])cc3)C2=O)cc(OC)c1OC`, for which, in [3], half-maximal cytotoxicity (CC50) was put at 1.5 µM. The result in series [13], in series [14] and in series [15] was Active. Besides, the result in series [12] was inactive.

As a reminder, the CC50 is the concentration that lowers cell viability or growth by half. A higher CC50 goes with lower toxicity to the cells.
